Experiment [1] has as its system Fusarium incarnatum. Nature of the experiment: Antifungal activity against Fusarium incarnatum assessed as growth inhibition at 1 mg/mL by broth microdilution method. To be noted: read-out: GI. It counts as functional. In general terms: In broth dilution the organism is exposed to a series of concentrations in liquid medium.
In experiment [2] the test system is Fusarium verticillioides. Nature of the experiment: Antifungal activity against Fusarium verticillioides assessed as growth inhibition at 1 mg/mL by broth microdilution method. In kind it is functional. The method, boiled down: (§1)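 F. verticillioides strain M-7075, a maize isolate, was kept as a monosporic culture on V8 juice medium. Four-day-old spores were suspended at 10^5 spores/mL in glucose-mineral salts medium. Compound in filter-sterilized DMSO (final ≤2-4%) was tested at 0.10–1.70 mg/mL, in duplicate, alongside DMSO and untreated controls. Germination relative to control mycelial growth (100%) was scored visually by inverted microscope. MIC was the lowest concentration giving complete inhibition, and IC50 came from probit analysis.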

Experiment [3] relates to Fusarium incarnatum. The experiment is described as follows: Antifungal activity against Fusarium incarnatum assessed as growth inhibition by broth microdilution method. In kind it is functional, organism-based.
In experiment [4] the test system is Fusarium. Nature of the experiment: Antifungal activity against Fusarium fusiformis assessed as growth inhibition by broth microdilution method. In kind it is functional, organism-based.
Experiment [5] relates to Fusarium. The experiment is described as follows: Antifungal activity against Fusarium fusiformis assessed as growth inhibition at 1 mg/mL by broth microdilution method. It counts as functional.
Experiment [6] deals with Fusarium verticillioides. Nature of the experiment: Antifungal activity against Fusarium verticillioides assessed as growth inhibition by broth microdilution method. It counts as functional, organism-based. The method in brief:
as §1

Experiment [7] deals with Fusarium verticillioides. The experiment is described as follows: Antifungal activity against Fusarium verticillioides assessed as growth inhibition by broth microdilution method.

Molecules are shown by their SMILES.

A word on the inhibition: it is the share of the control response that was lost under treatment. The term IC50 denotes the concentration needed to halve the response being measured. What is called MIC is the smallest concentration in the dilution series that meets the test's criterion for growth inhibition. Regarding `COc1cc2ccc(=O)oc2cc1O` [SCOPOLETIN], the inhibition of growth at 1000 µg/mL in the experiment with Fusarium incarnatum [1] turned out to be 66.2%. The inhibition at 1000 µg/mL came out at 90% in the experiment with Fusarium verticillioides [2] and 51.8% in the experiment with Fusarium [5]. In addition, the figures for the half-inhibitory concentration (IC50) in the experiment with Fusarium incarnatum [3], in the experiment with Fusarium [4] and in the experiment with Fusarium verticillioides [6] were 470 µg/mL, 820 µg/mL and 730 µg/mL, respectively. The minimum inhibitory concentration (MIC) in the experiment with Fusarium verticillioides [6] was 1500 µg/mL.

Consider `COc1cc(C2OCC3C(c4ccc(O)c(OC)c4)OCC23)ccc1O` (racemic) [(+/-)-PINORESINOL], for which, in the experiment with Fusarium verticillioides [7], the minimal inhibitory concentration (MIC) worked out at 1000 µg/mL.

With `COc1cc(C=O)ccc1O` [VANILLIN], the MIC in the experiment on Fusarium verticillioides [7] came out at 600 µg/mL.

Turning to `COc1cc(/C=C/C=O)ccc1O` [CONIFERYL ALDEHYDE], the minimum inhibitory concentration (MIC) in the experiment on Fusarium verticillioides [7] was found to be 400 µg/mL.
